According to ChEMBL document CHEMBL4402602, “Discovery of (2R)-N-[3-[2-[(3-Methoxy-1-methyl-pyrazol-4-yl)amino]pyrimidin-4-yl]-1H-indol-7-yl]-2-(4-methylpiperazin-1-yl)propenamide (AZD4205) as a Potent and Selective Janus Kinase 1 Inhibitor” (J Med Chem, 2020):
Values after ≈ are worked out from the molar mass of the structure shown. Active and inactive are the calls of the source. The rule behind the calls is not given here.

Key:
[1] = biological target: T1, Tyrosine-protein kinase JAK1 (Homo sapiens, UniProt P23458); assay: Inhibition of recombinant human N-terminal GST-tagged JAK1 (866 to 1154 residues) expressed in insect cells using FITC-labeled C6-KKHTDDGYMPMSPGVA-NH peptide as substrate after 10 mins in presence of 5 mM ATP by caliper mobility shift assay
[2] = biological target: Tyrosine-protein kinase JAK2 (Homo sapiens, UniProt O60674); assay: Inhibition of recombinant human N-terminal GST-tagged JAK2 (831 to 1132 residues) expressed in insect cells using 5FAM-labeled GEEPLYWSFPAKKK-NH2 peptide as substrate after 10 mins in presence of 5 mM ATP by caliper mobility shift assay
[3] = species on record: Homo sapiens; assay: Selectivity index, ratio of IC50 for inhibition of recombinant human N-terminal GST-tagged JAK2 (831 to 1132 residues) expressed in insect cells using 5FAM-labeled GEEPLYWSFPAKKK-NH2 peptide as substrate after 10 mins in presence of 5 mM ATP by caliper mobility shift assay to IC50 for inhibition of …
[4] = Solubility of compound at pH 7.4; type: physicochemical; details: buffer
[5] = biological target: T1, Tyrosine-protein kinase JAK1; assay: Inhibition of JAK1 in human NCI-H1975 cells assessed as decrease in STAT3 phosphorylation measured after 1 hr by ELISA; type: cell-based
Outline: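 Cellular mode-of-action assay in NCI-H1975 cells measuring inhibition of STAT3 phosphorylation. IC50 values are geometric means of at least two independent experiments.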

[6] = biological target: Voltage-gated inwardly rectifying potassium channel KCNH2 (Homo sapiens, UniProt Q12809); assay: Inhibition of human ERG
[7] = system: NCI-H1975; assay: Antitumor activity against human NCI-H1975 cells harboring EGFR T790M mutant xenografted in NCr nude mouse assessed as tumor growth inhibition at 2.5 mg/kg, po qd administered for 18 days post 10 days of implantation; type: functional, organism-based
Outline: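 NCI-H1975 cells implanted subcutaneously in female NCr nude mice. At day 10, mice randomised into groups of 6 to 8 (mean tumour volume 189 mm³, range 152 to 250 mm³). Dosed orally for 18 days, vehicle 20% captisol. Tumour growth followed against vehicle-treated controls.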

[8] = Toxicity in NCr nude mouse xenografted with human NCI-H1975 cells harboring EGFR T790M mutant assessed as effect on body weight at 2.5 mg/kg, po qd administered for 18 days post 10 days of implantation; type: organism-based; details: in vivo
[9] = system: Mus musculus; assay: In vivo inhibition of EFGR T790M mutant in human NCI-H1975 cells xenografted in NCr nude mouse assessed as reduction of EGFR phosphorylation at Y1173 residue 2.5 mg/kg measured up to 24 hrs relative to control; type: functional
Outline: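 Satellite group of subcutaneous NCI-H1975 tumour-bearing female NCr nude mice treated for a single day at a single 2.5 mg/kg dose. pEGFR (Y1173) measured in tumour lysates at time points up to 24 h after dosing, as the EGFR (T790M) inhibition biomarker.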

Tyrosine-protein kinase JAK2, sequence (O60674 whole entry, the tested form may be a part): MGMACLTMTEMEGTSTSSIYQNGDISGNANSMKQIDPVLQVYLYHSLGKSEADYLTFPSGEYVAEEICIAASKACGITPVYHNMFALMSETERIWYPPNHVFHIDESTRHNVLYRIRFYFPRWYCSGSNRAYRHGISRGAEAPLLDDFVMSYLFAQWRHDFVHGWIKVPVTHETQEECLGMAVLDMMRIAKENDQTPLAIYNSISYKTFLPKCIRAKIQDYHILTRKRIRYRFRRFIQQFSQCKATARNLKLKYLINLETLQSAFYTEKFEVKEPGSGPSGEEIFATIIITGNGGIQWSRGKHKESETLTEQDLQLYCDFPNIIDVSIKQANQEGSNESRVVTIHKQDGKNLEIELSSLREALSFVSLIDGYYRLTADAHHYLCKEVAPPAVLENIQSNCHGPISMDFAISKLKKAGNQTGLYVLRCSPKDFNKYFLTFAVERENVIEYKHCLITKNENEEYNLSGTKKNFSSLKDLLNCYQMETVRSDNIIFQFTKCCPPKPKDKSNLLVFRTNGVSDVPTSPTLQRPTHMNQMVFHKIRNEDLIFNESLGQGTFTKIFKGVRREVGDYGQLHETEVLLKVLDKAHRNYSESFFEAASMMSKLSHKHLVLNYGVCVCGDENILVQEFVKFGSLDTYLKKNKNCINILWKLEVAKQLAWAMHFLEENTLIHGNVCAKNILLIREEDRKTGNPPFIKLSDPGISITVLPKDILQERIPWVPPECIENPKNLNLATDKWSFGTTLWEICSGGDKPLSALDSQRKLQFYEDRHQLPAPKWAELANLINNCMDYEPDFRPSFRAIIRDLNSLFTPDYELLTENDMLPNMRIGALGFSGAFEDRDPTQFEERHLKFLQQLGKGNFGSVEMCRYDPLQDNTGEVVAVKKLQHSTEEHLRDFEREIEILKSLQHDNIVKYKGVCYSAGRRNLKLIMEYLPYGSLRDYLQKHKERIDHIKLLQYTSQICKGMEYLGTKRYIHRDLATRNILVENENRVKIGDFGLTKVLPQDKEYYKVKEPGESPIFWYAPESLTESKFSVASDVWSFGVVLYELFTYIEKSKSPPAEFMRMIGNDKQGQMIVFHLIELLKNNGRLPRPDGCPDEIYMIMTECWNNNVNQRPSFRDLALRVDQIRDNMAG
Voltage-gated inwardly rectifying potassium channel KCNH2, sequence (Q12809 whole entry): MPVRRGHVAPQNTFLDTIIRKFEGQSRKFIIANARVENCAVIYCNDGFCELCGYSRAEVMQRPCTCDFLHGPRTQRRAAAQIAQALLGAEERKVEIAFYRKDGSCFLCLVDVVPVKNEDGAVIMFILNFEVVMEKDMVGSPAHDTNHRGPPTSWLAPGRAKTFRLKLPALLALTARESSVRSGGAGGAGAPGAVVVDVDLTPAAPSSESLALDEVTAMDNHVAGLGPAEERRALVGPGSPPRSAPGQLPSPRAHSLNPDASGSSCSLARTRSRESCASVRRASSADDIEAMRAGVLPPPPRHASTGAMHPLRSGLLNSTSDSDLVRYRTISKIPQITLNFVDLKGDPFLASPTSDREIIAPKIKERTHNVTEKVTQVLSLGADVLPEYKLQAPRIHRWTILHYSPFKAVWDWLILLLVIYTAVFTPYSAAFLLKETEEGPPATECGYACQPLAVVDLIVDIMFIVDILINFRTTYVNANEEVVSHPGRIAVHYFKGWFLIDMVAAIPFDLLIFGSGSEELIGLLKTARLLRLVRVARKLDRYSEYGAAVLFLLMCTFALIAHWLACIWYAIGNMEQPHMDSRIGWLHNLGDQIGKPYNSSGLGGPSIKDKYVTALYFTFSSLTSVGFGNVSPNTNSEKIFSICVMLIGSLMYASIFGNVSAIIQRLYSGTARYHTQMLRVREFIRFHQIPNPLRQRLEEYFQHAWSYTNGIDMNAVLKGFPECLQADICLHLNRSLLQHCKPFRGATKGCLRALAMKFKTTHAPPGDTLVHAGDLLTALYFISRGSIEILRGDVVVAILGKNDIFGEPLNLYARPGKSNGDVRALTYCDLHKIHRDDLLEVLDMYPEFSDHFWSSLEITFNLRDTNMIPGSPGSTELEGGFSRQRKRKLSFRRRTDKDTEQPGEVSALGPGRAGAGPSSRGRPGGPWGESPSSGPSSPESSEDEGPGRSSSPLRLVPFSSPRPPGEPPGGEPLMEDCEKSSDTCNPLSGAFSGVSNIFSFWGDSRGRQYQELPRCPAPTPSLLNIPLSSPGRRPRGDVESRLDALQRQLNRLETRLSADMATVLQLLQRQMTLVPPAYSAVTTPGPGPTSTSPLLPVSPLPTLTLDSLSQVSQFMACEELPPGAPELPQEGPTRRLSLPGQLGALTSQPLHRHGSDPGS
T1 sequence (P23458 whole entry, the tested form may be a part): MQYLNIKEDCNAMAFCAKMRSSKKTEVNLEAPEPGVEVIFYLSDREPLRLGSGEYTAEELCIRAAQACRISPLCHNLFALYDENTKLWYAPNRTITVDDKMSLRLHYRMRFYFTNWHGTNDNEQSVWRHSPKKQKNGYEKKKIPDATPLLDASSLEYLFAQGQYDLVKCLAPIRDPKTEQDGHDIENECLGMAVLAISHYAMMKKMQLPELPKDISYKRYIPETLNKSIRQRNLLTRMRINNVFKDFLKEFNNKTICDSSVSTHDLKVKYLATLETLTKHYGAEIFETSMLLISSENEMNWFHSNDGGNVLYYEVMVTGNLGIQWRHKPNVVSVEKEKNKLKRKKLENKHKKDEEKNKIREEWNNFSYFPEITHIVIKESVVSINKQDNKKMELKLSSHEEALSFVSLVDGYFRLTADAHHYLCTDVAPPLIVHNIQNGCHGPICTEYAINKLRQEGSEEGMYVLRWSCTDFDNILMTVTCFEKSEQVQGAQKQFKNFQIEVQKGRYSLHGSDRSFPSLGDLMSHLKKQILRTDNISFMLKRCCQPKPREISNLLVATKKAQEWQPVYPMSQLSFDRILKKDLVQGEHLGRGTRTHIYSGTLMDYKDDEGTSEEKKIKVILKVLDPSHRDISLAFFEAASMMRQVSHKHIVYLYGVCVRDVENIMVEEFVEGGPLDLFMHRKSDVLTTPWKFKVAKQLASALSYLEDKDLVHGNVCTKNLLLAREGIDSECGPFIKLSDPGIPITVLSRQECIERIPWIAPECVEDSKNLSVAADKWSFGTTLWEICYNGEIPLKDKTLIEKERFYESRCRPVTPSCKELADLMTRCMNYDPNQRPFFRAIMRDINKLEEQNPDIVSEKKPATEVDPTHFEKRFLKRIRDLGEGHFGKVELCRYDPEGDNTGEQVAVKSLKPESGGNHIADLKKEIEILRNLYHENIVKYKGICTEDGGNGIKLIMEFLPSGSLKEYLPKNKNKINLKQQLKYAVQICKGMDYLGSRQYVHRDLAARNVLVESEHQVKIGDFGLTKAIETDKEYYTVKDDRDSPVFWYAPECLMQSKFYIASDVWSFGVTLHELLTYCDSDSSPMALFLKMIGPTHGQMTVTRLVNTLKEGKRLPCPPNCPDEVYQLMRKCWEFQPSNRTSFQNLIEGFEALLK

Row | Structure (SMILES) | IC50 [1] [nM] | IC50 [2] [nM] | Ratio IC50 [3] | solubility [4] [µM] | IC50 [5] [nM] | IC50 [6] [nM] | TGI [7] | Activity [8] | inhibition (INH) [9] [%]
1 | Cc1cnc(NC(=O)C2CC2)nc1-c1c[nH]c2c(NC(=O)[C@@H](C)N3CCN(C)CC3)cccc12 | 180 | > 30000 | > 166 | > 930 | – | – | – | – | –
2 | Cc1cnc(NC(=O)C2CC2)nc1-c1c[nH]c2c(NC(=O)C(C)(C)N3CCN(C)CC3)cccc12 | 1700 | > 30000 | > 18 | > 1000 | – | – | – | – | –
3 | Cc1ccc(C(=O)Nc2cccc3c(-c4nc(Nc5cnn(C)c5)ncc4C)c[nH]c23)c(C)n1 | 4 | 200 | 50 | – | – | – | – | – | –
4 | N#CC[C@H]([C@H]1CCN(c2cccc(Cl)c2C#N)C1)n1cc(-c2ncnc3[nH]ccc23)cn1 | 20 | 2400 | 120 | – | – | – | – | – | –
5 | COc1nn(C)cc1Nc1ncc(C)c(-c2c[nH]c3c(NC(=O)[C@@H](C)N4CCN(C)CC4)cccc23)n1 | – | – | 540 | – | 130 | > 100000 | – | – | –
6 | Cc1ccc(C(=O)Nc2cccc3c(-c4nc(NC(=O)C5CC5)ncc4C)c[nH]c23)c(C)n1 | 43 | 2500 | 58 | 2 (≈ 0.881 µg/mL) | – | – | – | – | –
7 | Cc1cnc(Nc2cccnc2C)nc1-c1c[nH]c2c(NC(=O)[C@@H](C)N3CCN(C)CC3)cccc12 | 130 | > 30000 | > 230 | – | 180 | > 33000 | – | – | –
8 | C=CC(=O)Nc1cc(Nc2nccc(-c3cn(C)c4ccccc34)n2)c(OC)cc1N(C)CCN(C)C [OSIMERTINIB] | – | – | – | – | – | – | inactive | Non-Toxic | 100
9 | Cc1cnc(Nc2cccnc2F)nc1-c1c[nH]c2c(NC(=O)[C@@H](C)N3CCN(C)CC3)cccc12 | – | 30000 | > 1110 | – | 80 | 10000 | – | – | –
10 | Cc1cnc(Nc2cnn(C)c2)nc1-c1c[nH]c2ccccc12 | 70 | 380 | 5 | – | – | – | – | – | –
11 | Cc1cnc(NC(=O)C2CC2)nc1-c1c[nH]c2c(NC(=O)[C@H](C)N3CCN(C)CC3)cccc12 | 1100 | > 30000 | > 27 | > 1000 | – | – | – | – | –
